From ChEMBL document CHEMBL2034978, “Synthesis and evaluation of curcumin-related compounds for anticancer activity” (Eur J Med Chem, 2012)
The source made the active and inactive calls. The calls are words filed in the database; no cut-off is given here.

Key:
PANC-1 [1] = assay: Cytotoxicity against human PANC1 cells after 72 hrs by MTT assay; type: functional, cell-based; conditions: PANC-1, 72 h
Method in brief: (§1)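 Seeded at 0.2 × 10⁵ cells/ml, grown 24 h, then exposed 72 h to a range of concentrations (upper limit 30). MTT read-out: formazan dissolved in DMSO, absorbance at 540 nm, growth expressed as percent of DMSO-treated cells.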

PC-3 [2] = assay: Cytotoxicity against human PC3 cells after 72 hrs by MTT assay; type: functional, cell-based; conditions: PC-3, 72 h; method in brief: as §1
HT-29 [3] = assay: Cytotoxicity against human HT-29 cells after 72 hrs by MTT assay; type: functional, cell-based; conditions: HT-29, 72 h; method in brief: as §1
HT-29 [4] = assay: Ratio of curcumin IC50 to compound IC50 for human HT-29 cells; type: functional
Method in brief: (§2)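 Curcumin served as positive control in each incubation, with its growth-inhibition data averaged across experiments.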

PC-3 [5] = assay: Induction of apoptosis in human PC3 cells at <1 uM after 96 hrs by morphology analysis; type: functional, cell-based
PC-3 [6] = assay: Ratio of curcumin IC50 to compound IC50 for human PC3 cells; type: functional; method in brief: as §2
PC-3 [7] = assay: Inhibition of Akt phosphorylation in human PC3 cells at 0.5 uM after 24 hrs by Western blotting relative to beta-actin; type: cell-based
Method in brief: (§3)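 PC-3 cells were seeded at 1 × 10⁵ cells/ml in 100 mm dishes, grown 24 h, then treated 24 h. Cells were lysed in Tris-HCl pH 7.4 buffer containing NaF, pyrophosphate, orthovanadate and Triton X-100, and lysates cleared at 12,000×g. Blots on PVDF were probed with anti-phospho-Akt or anti-phospho-Erk1/2, detected by ECL, quantified by optical density and normalized to β-actin.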

[8] = target: Mitogen-activated protein kinase; ERK1/ERK2 (Homo sapiens) (UniProt P27361+P28482); assay: Inhibition of ERK1/2 phosphorylation in human PC3 cells at 0.5 uM after 24 hrs by Western blotting relative to beta-actin; type: cell-based; conditions: PC-3; method in brief: as §3
PANC-1 [9] = assay: Ratio of curcumin IC50 to compound IC50 for human PANC1 cells; type: functional; method in brief: as §2

Chain of Mitogen-activated protein kinase; ERK1/ERK2 (Homo sapiens) (P27361 whole entry, looked up): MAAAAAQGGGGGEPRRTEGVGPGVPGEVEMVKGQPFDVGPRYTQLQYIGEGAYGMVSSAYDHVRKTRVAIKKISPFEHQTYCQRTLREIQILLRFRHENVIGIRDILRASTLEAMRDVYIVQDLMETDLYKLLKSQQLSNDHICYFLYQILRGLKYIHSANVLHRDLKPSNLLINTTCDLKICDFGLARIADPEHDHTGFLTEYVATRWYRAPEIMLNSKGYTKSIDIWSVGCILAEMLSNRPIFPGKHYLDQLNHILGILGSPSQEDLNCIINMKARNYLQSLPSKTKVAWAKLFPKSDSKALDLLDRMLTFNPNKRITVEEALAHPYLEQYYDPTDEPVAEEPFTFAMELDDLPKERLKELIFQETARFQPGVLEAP
Chain of Mitogen-activated protein kinase; ERK1/ERK2 (Homo sapiens) (P28482 whole entry, looked up): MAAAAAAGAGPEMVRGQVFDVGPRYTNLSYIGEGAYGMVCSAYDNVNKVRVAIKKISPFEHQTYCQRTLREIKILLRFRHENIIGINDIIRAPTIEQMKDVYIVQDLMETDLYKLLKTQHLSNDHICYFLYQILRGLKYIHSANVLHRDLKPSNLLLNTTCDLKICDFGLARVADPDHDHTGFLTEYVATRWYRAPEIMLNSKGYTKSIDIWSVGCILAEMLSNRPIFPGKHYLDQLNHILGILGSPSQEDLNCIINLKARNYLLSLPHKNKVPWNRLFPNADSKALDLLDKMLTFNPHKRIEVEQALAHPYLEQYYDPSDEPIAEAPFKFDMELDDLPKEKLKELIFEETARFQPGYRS

Compound: O=C(/C=C/c1ccc(Cl)cc1)/C=C/c1ccc(Cl)cc1
- IC50 (PANC-1 [1]): 14.1 µM
- IC50 (PC-3 [2]): 16.7 µM
- IC50 (HT-29 [3]): 10.9 µM

Compound: O=C1/C(=C/c2ccccn2)CC/C1=C\c1ccccn1
- IC50 (PANC-1 [1]): 5.19 µM
- IC50 (PC-3 [2]): 2.94 µM
- IC50 (HT-29 [3]): 5.36 µM

Compound: COc1cc(/C=C/C(=O)/C=C/c2ccc(O)c(OC)c2)ccc1O
- IC50 (PANC-1 [1]): 4.62 µM
- IC50 (PC-3 [2]): 4.2 µM
- IC50 (HT-29 [3]): 2.94 µM

Compound: O=C1/C(=C/c2cccnc2)CCC/C1=C\c1cccnc1
- IC50 (PANC-1 [1]): 2.5 µM
- IC50 (PC-3 [2]): 2.16 µM
- IC50 (HT-29 [3]): 1.99 µM

Compound: O=C1/C(=C/c2cccnc2)COC/C1=C\c1cccnc1
- IC50 (PANC-1 [1]): 0.98 µM
- IC50 (PC-3 [2]): 2.21 µM
- IC50 (HT-29 [3]): 1.81 µM

Compound: O=C1C(=Cc2ccc(O)cc2)CSCC1=Cc1ccc(O)cc1
- IC50 (PANC-1 [1]): 12 µM
- IC50 (PC-3 [2]): 8.23 µM
- IC50 (HT-29 [3]): 4.27 µM

Compound: O=C1/C(=C/c2ccccn2)CCC/C1=C\c1ccccn1
- IC50 (PANC-1 [1]): 1.3 µM
- IC50 (PC-3 [2]): 1.28 µM
- IC50 (HT-29 [3]): 1.43 µM

Compound: O=C1/C(=C/c2ccc(Cl)cc2)CCC/C1=C\c1ccc(Cl)cc1
- IC50 (PANC-1 [1]): 11.8 µM
- IC50 (PC-3 [2]): 11.3 µM
- IC50 (HT-29 [3]): 7.75 µM

Compound: O=C(/C=C/c1ccc(Br)cc1)/C=C/c1ccc(Br)cc1
- IC50 (PANC-1 [1]): 20.8 µM
- IC50 (PC-3 [2]): 23.1 µM
- IC50 (HT-29 [3]): 14 µM

Compound: O=C1/C(=C/c2ccc(O)cc2)CC/C1=C\c1ccc(O)cc1
- IC50 (PANC-1 [1]): > 30 µM
- IC50 (PC-3 [2]): 22.9 µM
- IC50 (HT-29 [3]): 21.4 µM

Compound: O=C(/C=C/c1ccc(F)cc1)/C=C/c1ccc(F)cc1
- IC50 (PANC-1 [1]): 12.5 µM
- IC50 (HT-29 [3]): 9.35 µM

Compound: COc1cc(/C=C2\COC/C(=C\c3cc(OC)c(O)c(OC)c3)C2=O)cc(OC)c1O
- IC50 (PANC-1 [1]): 1.72 µM
- IC50 (PC-3 [2]): 0.91 µM
- IC50 (HT-29 [3]): 1.44 µM

Compound: COc1ccc(/C=C/C(=O)/C=C/c2ccc(OC)c(OC)c2)cc1OC
- IC50 (PANC-1 [1]): 3.39 µM
- IC50 (PC-3 [2]): 2.98 µM
- IC50 (HT-29 [3]): 2.17 µM

Compound: O=C1/C(=C/c2ccncc2)CC/C1=C\c1ccncc1
- IC50 (PANC-1 [1]): 7.88 µM
- IC50 (PC-3 [2]): 5.58 µM
- IC50 (HT-29 [3]): 7.58 µM

Compound: COc1cc(C=C2CSCC(=Cc3cc(OC)c(OC)c(OC)c3)C2=O)cc(OC)c1OC
- Ratio IC50 (HT-29 [4]): 72
- IC50 (PANC-1 [1]): 0.7 µM
- IC50 (PC-3 [2]): 0.28 µM
- Activity (PC-3 [5]): Active
- Ratio IC50 (PC-3 [6]): 69
- IC50 (HT-29 [3]): 0.26 µM
- inhibition (PC-3 [7]): inactive
- inhibition [8]: Active
- Ratio IC50 (PANC-1 [9]): 34

Compound: O=C1/C(=C/c2ccc(F)cc2)CCC/C1=C\c1ccc(F)cc1
- IC50 (PANC-1 [1]): 10.4 µM
- IC50 (PC-3 [2]): 11.9 µM
- IC50 (HT-29 [3]): 7.56 µM

Compound: COc1ccc(/C=C2\COC/C(=C\c3ccc(OC)c(OC)c3OC)C2=O)c(OC)c1OC
- IC50 (PANC-1 [1]): 2.67 µM
- IC50 (PC-3 [2]): 2.74 µM
- IC50 (HT-29 [3]): 2.45 µM

Compound: O=C1/C(=C/c2ccsc2)COC/C1=C\c1ccsc1
- IC50 (PANC-1 [1]): 10.8 µM
- IC50 (PC-3 [2]): 6.59 µM
- IC50 (HT-29 [3]): 8.94 µM

Compound: COc1cc(/C=C/C(=O)/C=C/c2cc(OC)c(O)c(OC)c2)cc(OC)c1O
- IC50 (PANC-1 [1]): 2.23 µM
- IC50 (PC-3 [2]): 3.41 µM
- IC50 (HT-29 [3]): 2.24 µM

Compound: O=C(/C=C/c1ccc(O)cc1)/C=C/c1ccc(O)cc1
- IC50 (PANC-1 [1]): 13.6 µM
- IC50 (PC-3 [2]): 9.68 µM
- IC50 (HT-29 [3]): 9.38 µM

Compound: COc1cc(/C=C2\CCC/C(=C\c3cc(OC)c(O)c(OC)c3)C2=O)cc(OC)c1O
- IC50 (PANC-1 [1]): 2.63 µM
- IC50 (PC-3 [2]): 4.14 µM
- IC50 (HT-29 [3]): 2.7 µM

Compound: COc1ccc(/C=C/C(=O)/C=C/c2ccc(OC)cc2)cc1
- IC50 (PANC-1 [1]): 14 µM
- IC50 (PC-3 [2]): 11.2 µM
- IC50 (HT-29 [3]): 11.3 µM

Compound: O=C(/C=C/c1ccc(O)c(O)c1)/C=C/c1ccc(O)c(O)c1
- IC50 (PANC-1 [1]): 13.4 µM
- IC50 (PC-3 [2]): 8.99 µM
- IC50 (HT-29 [3]): 9.02 µM

Compound: COc1cc(/C=C2\CCC/C(=C\c3ccc(O)c(OC)c3)C2=O)ccc1O [CYCLOVALONE]
- IC50 (PANC-1 [1]): 4.43 µM
- IC50 (PC-3 [2]): 5.89 µM
- IC50 (HT-29 [3]): 3.73 µM

Compound: O=C1/C(=C/c2cccnc2)CC/C1=C\c1cccnc1
- IC50 (PANC-1 [1]): 6.22 µM
- IC50 (PC-3 [2]): 6.97 µM
- IC50 (HT-29 [3]): 5.54 µM

Compound: COc1ccc(/C=C2\CC/C(=C\c3ccc(OC)cc3)C2=O)cc1
- IC50 (PANC-1 [1]): > 30 µM
- IC50 (PC-3 [2]): 25.8 µM
- IC50 (HT-29 [3]): 23 µM

Compound: O=C1/C(=C/c2ccc(Cl)cc2)CNC/C1=C\c1ccc(Cl)cc1
- IC50 (PANC-1 [1]): 3.73 µM
- IC50 (PC-3 [2]): 3.63 µM
- IC50 (HT-29 [3]): 6.33 µM

Compound: COc1ccc(/C=C2\CCC/C(=C\c3ccc(OC)c(OC)c3OC)C2=O)c(OC)c1OC
- IC50 (PANC-1 [1]): 11.6 µM
- IC50 (PC-3 [2]): 8.22 µM
- IC50 (HT-29 [3]): 7.14 µM

Compound: O=C1/C(=C/c2ccc(F)cc2)CNC/C1=C\c1ccc(F)cc1
- IC50 (PANC-1 [1]): 3.15 µM
- IC50 (PC-3 [2]): 2.87 µM
- IC50 (HT-29 [3]): 3.26 µM

Compound: O=C1/C(=C/c2cccnc2)CSC/C1=C\c1cccnc1
- Ratio IC50 (HT-29 [4]): 27
- IC50 (PANC-1 [1]): 0.51 µM
- IC50 (PC-3 [2]): 0.96 µM
- Activity (PC-3 [5]): Active
- Ratio IC50 (PC-3 [6]): 21
- IC50 (HT-29 [3]): 0.79 µM
- inhibition (PC-3 [7]): inactive
- inhibition [8]: Active
- Ratio IC50 (PANC-1 [9]): 45
